Tests used:
dengue virus type 2 = assay: Antiviral activity against Dengue virus 2 infected in human HuH7 cells incubated for 48 hrs by luciferase reporter gene assay; conditions: Huh-7, 48 h
[1] = Cytotoxicity against human HuH7 cells assessed as reduction in cell viability incubated for 48 hrs by alamar blue reagent based cell viability assay; parameters: species or system Huh-7
Method in brief: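 Run in parallel on the same DENV2-infected Huh7 cultures (MOI 0.05, 4 h infection). Viability measured with AlamarBlue per the manufacturer's protocol, with fluorescence detected at 560 nm. CC50 calculated as the half-maximal cytotoxic concentration.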

[2] = target: T1, Cyclin-G-associated kinase (Homo sapiens, UniProt O14976); assay: Inhibition of tracer 222 binding to recombinant human GST-tagged GAK (1 to 329 residues) expressed in insect cells incubated for 1 hr by Lanthascreen assay
T1 sequence (O14976 whole entry): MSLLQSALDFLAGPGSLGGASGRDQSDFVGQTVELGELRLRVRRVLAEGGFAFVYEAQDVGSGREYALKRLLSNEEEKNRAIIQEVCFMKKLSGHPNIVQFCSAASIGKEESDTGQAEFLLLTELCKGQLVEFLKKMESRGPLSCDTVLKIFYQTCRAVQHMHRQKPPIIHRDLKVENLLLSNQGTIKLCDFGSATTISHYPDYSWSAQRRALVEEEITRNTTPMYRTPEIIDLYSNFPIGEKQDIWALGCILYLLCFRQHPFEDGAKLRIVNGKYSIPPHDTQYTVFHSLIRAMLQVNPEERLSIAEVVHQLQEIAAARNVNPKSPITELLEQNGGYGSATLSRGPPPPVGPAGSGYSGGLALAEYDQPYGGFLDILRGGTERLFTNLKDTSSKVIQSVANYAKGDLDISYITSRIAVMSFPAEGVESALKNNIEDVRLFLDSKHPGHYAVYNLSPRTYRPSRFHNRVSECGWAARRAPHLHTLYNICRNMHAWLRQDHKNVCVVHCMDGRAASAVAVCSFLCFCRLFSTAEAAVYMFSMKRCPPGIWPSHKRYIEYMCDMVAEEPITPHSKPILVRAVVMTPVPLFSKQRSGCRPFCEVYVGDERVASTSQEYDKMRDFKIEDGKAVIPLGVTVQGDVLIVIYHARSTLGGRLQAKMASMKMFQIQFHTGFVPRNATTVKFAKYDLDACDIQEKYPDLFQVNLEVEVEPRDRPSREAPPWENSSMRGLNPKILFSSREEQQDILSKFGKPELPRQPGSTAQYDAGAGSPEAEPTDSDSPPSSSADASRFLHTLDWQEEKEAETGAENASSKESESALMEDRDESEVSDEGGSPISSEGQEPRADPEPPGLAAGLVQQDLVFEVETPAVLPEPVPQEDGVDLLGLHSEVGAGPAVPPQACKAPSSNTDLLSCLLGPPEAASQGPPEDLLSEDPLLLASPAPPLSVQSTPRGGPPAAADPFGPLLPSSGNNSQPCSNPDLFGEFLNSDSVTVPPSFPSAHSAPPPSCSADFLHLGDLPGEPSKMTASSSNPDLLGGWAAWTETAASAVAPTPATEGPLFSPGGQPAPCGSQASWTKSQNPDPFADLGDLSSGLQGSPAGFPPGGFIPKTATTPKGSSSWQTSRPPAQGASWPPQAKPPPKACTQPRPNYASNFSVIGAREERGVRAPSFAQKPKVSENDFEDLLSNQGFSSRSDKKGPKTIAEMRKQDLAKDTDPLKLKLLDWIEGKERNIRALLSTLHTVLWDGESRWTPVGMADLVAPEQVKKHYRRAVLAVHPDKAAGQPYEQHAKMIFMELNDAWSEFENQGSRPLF

| Structure (SMILES) | EC50 (dengue virus type 2) [µM] | IC50 [2] [µM] | CC50 at 48 h [1] [µM] |
| --- | --- | --- | --- |
| COc1cc(-c2cnc3c(N4C[C@@H](C)O[C@@H](C)C4)snc3c2)ccc1N | 0.82 | 0.0394 | > 25 |
| C[C@@H]1CN(c2snc3cc(/C=C/c4ccccc4)cnc23)C[C@H](C)O1 | – | > 3.33 | – |
| C[C@@H]1CN(c2snc3cc(C#Cc4ccccc4)cnc23)C[C@H](C)O1 | – | > 10 | – |
| COc1cc(-c2cnc3c(N4C[C@@H](C)O[C@@H](C)C4)snc3c2)cc(OC)c1OC | 2.79 | – | > 10 |
| C[C@@H]1CN(c2snc3ccc(-c4ccc(C(F)(F)F)cc4)nc23)C[C@H](C)O1 | – | > 0.37 | – |
| C#Cc1cccc(Nc2ncnc3cc(OCCOC)c(OCCOC)cc23)c1 [ERLOTINIB] | 1.22 | – | > 10 |

Now from value to compound, other results behind:

| EC50 (dengue virus type 2) [µM] | IC50 [2] [µM] | Structure (SMILES) | CC50 at 48 h [1] [µM] |
| --- | --- | --- | --- |
| 5.83 | – | COc1cc(-c2cnc3c(N4C[C@@H](C)O[C@@H](C)C4)snc3c2)ccc1C(=O)NCc1ccccc1 | > 10 |
| > 10 | – | COc1cccc(-c2ccc3nsc(N4C[C@@H](C)O[C@@H](C)C4)c3n2)c1 | > 10 |
| 1.05 | – | COc1ccc(-c2ccc3nsc(N4C[C@@H](C)O[C@@H](C)C4)c3n2)cc1OC | > 10 |
| 8.85 | – | COc1cc(-c2cnc3c(N4C[C@@H](C)O[C@@H](C)C4)snc3c2)ccc1C(=O)N1CCCC1 | > 10 |
| – | > 0.37 | COc1cc(-c2cnc3c(N4C[C@@H](C)O[C@@H](C)C4)snc3c2)ccc1C(=O)Nc1ccccc1 | – |
| > 10 | – | COc1cc(-c2cnc3c(N4C[C@@H](C)O[C@@H](C)C4)snc3c2)ccc1C(=O)O | > 10 |
| 10.1 | – | COc1cc(-c2cnc3c(N4C[C@@H](C)O[C@@H](C)C4)snc3c2)ccc1C(N)=O | > 10 |
| – | > 3.33 | COc1ccc(-c2cnc3c(N4C[C@@H](C)O[C@@H](C)C4)snc3c2)cn1 | – |
